Experimental data reported in ChEMBL document CHEMBL1148224, “The synthesis and structure-activity relationships of 3-amino-4-benzylquinolin-2-ones; discovery of novel KCNQ2 channel openers” (Bioorg Med Chem Lett, 2004).

Assays:
[1] = target: Potassium voltage-gated channel subfamily KQT member 2 (Mus musculus) (UniProt Q9Z351); test: Increased outward current at -40 mV mediated by mouse KCNQ2 channel expressed in Xenopus laevis oocytes at 1 uM; assay type: functional, cell-based; conditions: Oocyte
Procedure, shortened: (§1)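 Mouse KCNQ2 (mKCNQ2) currents recorded from Xenopus oocytes by two-electrode voltage clamp. Holding potential -90 mV, with about 5 s steps in +10 mV increments up to +40 mV. Records digitized at 5 kHz. Each compound applied at a single concentration (1, 5 or 20 µM) in at least 3 oocytes. Value is the mean percent change in current relative to the drug-free control (100%).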

[2] = target: Potassium voltage-gated channel subfamily KQT member 2 (Mus musculus) (UniProt Q9Z351); test: Increased outward current at -40 mV mediated by mouse KCNQ2 channel expressed in Xenopus laevis oocytes at 20 uM; assay type: functional, cell-based; conditions: Oocyte; procedure, shortened: as §1
[3] = target: Potassium voltage-gated channel subfamily KQT member 2 (Mus musculus) (UniProt Q9Z351); test: Increased outward current at -40 mV mediated by mouse KCNQ2 channel expressed in Xenopus laevis oocytes at 100 nM; assay type: functional, cell-based; conditions: Oocyte
[4] = target: Potassium voltage-gated channel subfamily KQT member 2 (Mus musculus, UniProt Q9Z351); test: Increased outward current at -40 mV mediated by mouse KCNQ2 channel expressed in Xenopus laevis oocytes; assay type: functional, cell-based, Oocyte
[5] = target: Potassium voltage-gated channel subfamily KQT member 2 (Mus musculus) (UniProt Q9Z351); test: Increased outward current at -40 mV mediated by mouse KCNQ2 channel expressed in Xenopus laevis oocytes at 5 uM; Insoluble; assay type: functional, cell-based; conditions: Oocyte; procedure, shortened: as §1
[6] = target: Potassium voltage-gated channel subfamily KQT member 2 (Mus musculus) (UniProt Q9Z351); test: Increased outward current at -40 mV mediated by mouse KCNQ2 channel expressed in Xenopus laevis oocytes at 20 uM; Insoluble; assay type: functional, cell-based; conditions: Oocyte; procedure, shortened: as §1

Chain of Potassium voltage-gated channel subfamily KQT member 2 (Mus musculus) (Q9Z351 whole entry): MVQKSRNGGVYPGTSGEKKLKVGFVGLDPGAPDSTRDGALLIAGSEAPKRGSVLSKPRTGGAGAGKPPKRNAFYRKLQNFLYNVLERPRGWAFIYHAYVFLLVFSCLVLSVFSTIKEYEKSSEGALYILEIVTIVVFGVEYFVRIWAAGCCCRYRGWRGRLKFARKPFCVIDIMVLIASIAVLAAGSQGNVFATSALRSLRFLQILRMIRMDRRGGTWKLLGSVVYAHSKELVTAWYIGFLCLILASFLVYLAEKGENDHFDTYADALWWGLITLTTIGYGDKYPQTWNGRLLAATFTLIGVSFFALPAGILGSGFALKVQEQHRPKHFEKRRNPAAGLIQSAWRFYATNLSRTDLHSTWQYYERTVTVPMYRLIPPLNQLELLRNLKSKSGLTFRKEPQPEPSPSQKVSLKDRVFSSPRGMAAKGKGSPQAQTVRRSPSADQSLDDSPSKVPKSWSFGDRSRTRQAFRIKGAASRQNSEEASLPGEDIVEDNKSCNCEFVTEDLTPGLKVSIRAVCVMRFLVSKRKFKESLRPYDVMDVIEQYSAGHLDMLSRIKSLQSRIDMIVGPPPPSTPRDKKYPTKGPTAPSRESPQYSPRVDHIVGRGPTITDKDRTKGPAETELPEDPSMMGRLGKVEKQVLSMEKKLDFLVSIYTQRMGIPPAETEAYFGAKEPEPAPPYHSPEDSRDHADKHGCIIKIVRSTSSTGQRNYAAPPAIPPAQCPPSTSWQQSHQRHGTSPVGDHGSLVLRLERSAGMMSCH
Chain of Potassium voltage-gated channel subfamily KQT member 2 (Q9Z351 whole entry): as above

Structure (SMILES)	Increase [2] [%]	further results
O=S(=O)(Nc1c(O)nc2ccc(C(F)(F)F)cc2c1Cc1cc(Cl)ccc1O)C(F)(F)F	284	Increase [1]: 217%; Increase [3]: 143%
O=S(=O)(Nc1c(O)nc2cc(C(F)(F)F)ccc2c1Cc1cc(Cl)ccc1O)C(F)(F)F	271	Increase [1]: 190%
O=S(=O)(Nc1c(O)nc2ccccc2c1Cc1ccccc1)C(F)(F)F	131	
O=c1[nH]c2ccc(C(F)(F)F)cc2c(Cc2cc(Cl)ccc2O)c1NS(=O)(=O)C(F)(F)F		EC50 [4]: 0.663 µM
Nc1c(O)nc2cc(C(F)(F)F)ccc2c1Cc1cc(Cl)ccc1O		Increase [5]: Insoluble; Increase [1]: 89%; Increase [6]: Insoluble
CCOC(=O)Nc1ccc(NCc2ccc(F)cc2)cc1N	269	
O=S(=O)(Nc1c(O)nc2cc(C(F)(F)F)ccc2c1Cc1ccccc1O)C(F)(F)F	277	
O=S(=O)(Nc1c(O)nc2cc(C(F)(F)F)ccc2c1Cc1ccccc1)C(F)(F)F	223	
COc1ccc(Cl)cc1Cc1c(NS(=O)(=O)C(F)(F)F)c(O)nc2ccc(C(F)(F)F)cc12	231	
COc1ccccc1Cc1c(NS(=O)(=O)C(F)(F)F)c(O)nc2cc(C(F)(F)F)ccc12	254	
Nc1c(O)nc2ccccc2c1Cc1ccccc1	103	
O=S(=O)(Nc1c(O)nc2cc(C(F)(F)F)ccc2c1Cc1cccc(Cl)c1)C(F)(F)F	220	
Nc1c(O)nc2ccc(C(F)(F)F)cc2c1Cc1cc(Cl)ccc1O	122	
